The list is not random: actives were taken first. Their share in the collection is about 2.4%.
Cneo AK release: Cryptococcus neoformans cell lysis inducers, primary screen, AK release luminescence, single concentration | C. neoformans lysis, adenylate kinase release luminescence, 4 h; normalised: neutral wells 0, clomiphene wells 100 | lysis activity, % at 15 µM | 360,000 tested, 0.2% active | AID 651654, 2012;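 active means mean lysis activity across replicates of at least 80%, whatever share of replicates individually reach that level; inactive means mean lysis activity below 80%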
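read-out = cell lysis signal | test system = log-phase Cryptococcus neoformans yeast cells | input = cells at 5 × 10^6 per mL | medium = fresh YPD growth medium | signal = luminescent adenylate kinase detection reagent | timing = 4 h at 37 °C static, read 1 h later | dosing = single dose | controls = Clomiphene as positive lysis control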
HIV Env fusion: inhibitors of HIV-1 Env-driven cell-cell fusion, primary screen, HeLa-JRFL effector, CEM21 target cells, luciferase; inhibition, % at 12.3 µM; 360,000 tested, 1.1% active;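 active means mean replicate inhibition score of at least 50 and every replicate individually at or above 50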
Rtt109 Vps75: inhibitors of C. albicans Rtt109/Vps75 HAT, primary screen, biochemical, ThioGlo CoA-SH fluorescence, plate reader; Histone acetyltransferase RTT109 (Candida albicans (strain SC5314 / ATCC MYA-2876)), …; purified Rtt109/Vps75, 4 h; inhibition, % at 34.9 µM; 330,000 tested, 0.16% active;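 active means inhibition of at least 50% in every replicate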
dFosB act-1: activators of delta FosB homodimer, primary screen, biochemical, fluorescence polarization, TAMRA-CDK5 oligo, single point; activation, % at 25 µM; purified delta FosB; percent of positive-control signal above neutral wells; 340,000 tested, 0.99% active; AID 493131, 2011;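 active means mean activation above about 17%, with every replicate also reaching it, limit read from the data, passing the limit was not always enough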
Target sequence (P13346 whole entry, looked up): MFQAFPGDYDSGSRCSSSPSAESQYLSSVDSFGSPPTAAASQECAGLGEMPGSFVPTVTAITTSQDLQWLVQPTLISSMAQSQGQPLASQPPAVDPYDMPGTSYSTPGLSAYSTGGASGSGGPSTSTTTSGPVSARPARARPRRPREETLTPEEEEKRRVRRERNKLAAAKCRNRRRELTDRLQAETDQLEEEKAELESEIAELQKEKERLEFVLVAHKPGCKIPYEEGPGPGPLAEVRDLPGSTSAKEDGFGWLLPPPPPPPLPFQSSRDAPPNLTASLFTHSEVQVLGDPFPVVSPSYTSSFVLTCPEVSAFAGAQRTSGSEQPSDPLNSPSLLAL
INS-1E GSIS act: GLuc luminescence reporter in INS-1E cells, primary screen for activators of glucose-dependent secretion of insulin | 370,000 tested, 0.61% active | INS-1E GLuc reporter insulin secretion, 2-3 h | activation, % at 16.6 µM;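 active means lowest replicate activation of at least 40%, so every replicate reaches that level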
miR122 inh: miR-122 Renilla sensor signal increase in Huh7, primary screen, miR-122 inhibitor project, cell-based, single point, plate reader. activation (reporter increase), % at 12.5 µM. AID 602342, 2012. Huh7 miR-122 Renilla luciferase sensor, 48 h; neutral wells = 0, positive control = 100. 340,000 tested, 0.3% active;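 active means mean replicate activation score at least 90 and every replicate individually at or above 90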;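 further: higher luciferase means less miR-122 activity so hits act as miR-122 inhibitors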
dFosB act-2: activators of mouse delta FosB DNA binding, confirmation, biochemical, fluorescence polarization, TAMRA-CDK5 oligo, cherry-picked samples; purified delta FosB; normalised: neutral wells 0, positive control 100; shares compounds with dFosB act-1; 2,400 tested, under 10 active; activation, % at 24.9 µM;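 active means highest replicate activation at or above 34% and every replicate reaching that threshold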;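 further: higher polarization means more probe DNA bound by delta FosB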
A number is an active result; 0 = inactive; - = no result shown.

SMILES	Cneo AK release	HIV Env fusion	Rtt109 Vps75	dFosB act-1	INS-1E GSIS act	miR122 inh	dFosB act-2
CCOc1ccc2nc(N(CCN(C)C)C(=O)c3ccc4c(c3)CCCC4)sc2c1	0	-	0	29.9	-	0	0
O=C(c1ccccc1)N1CC(=O)N2[C@@H](CO)[C@H](c3ccc(C4=CCCC4)cc3)[C@@H]2C1	-	-	-	-	0	-	-
CO[C@H]1CN(C)C(=O)c2ccc(NC(=O)Nc3cc(F)ccc3F)cc2OC[C@H](C)N(C(=O)c2cnccn2)C[C@H]1C	-	0	-	-	0	-	-
CC(C)NC(=O)N[C@H]1CC[C@@H](CC(=O)N2CCCCC2)O[C@@H]1CO	0	0	-	-	0	0	-
COc1ccc(O)c(C(=O)c2cnn(C(=O)c3cccc(S(=O)(=O)N(C)C)c3)c2)c1	0	0	0	37	0	0	0
C[C@@H]1CN([C@H](C)CO)S(=O)(=O)c2ccc(-c3cccc(F)c3)cc2O[C@H]1CN(C)S(=O)(=O)c1ccccc1	0	0	-	-	0	0	-
CC(C)Cc1nnc(NC(=O)CSc2nc(-c3ccccc3)cc(=O)[nH]2)s1	-	0	0	49	0	-	0
COC(=O)c1cc(NC(=O)C2CC(=O)NC(=NCc3ccc(OC)cc3)S2)cc(C(=O)OC)c1 (configuration not stated)	-	0	0	37.1	0	-	0
C[C@H]1CN([C@@H](C)CO)C(=O)c2cc(C#Cc3ccncc3)cnc2O[C@@H]1CN(C)CC1CCCCC1	0	0	-	-	0	0	-
Cc1ccc(Cl)cc1NC(=O)c1ccccc1OCC(=O)Nc1ccc(Cl)cc1	-	0	0	33	0	0	0
Cc1c(C(=O)OCC(=O)NC(C)c2ccccc2)oc2ccccc12 (configuration not stated)	0	-	0	19.5	0	0	0
Nc1nonc1-n1nnc(C(=O)N/N=C/c2cccc(Cl)c2)c1-c1ccc2c(c1)OCO2	0	0	0	72	0	0	0
Cc1ccc(S(=O)(=O)N2C[C@H]3[C@H]4C(=O)N(C5CCCCC5)C(=O)[C@H]4CC(=O)[C@H]3[C@@H]2c2cccc3ccccc23)cc1	0	0	-	-	0	0	-
Cc1n[nH]c(C)c1S(=O)(=O)N1CCc2ccccc21	0	0	0	0	-	0	-
Clc1cccc(Nc2nc(-c3ccncc3)nc3ccccc23)c1	-	0	0	0	-	-	-
C[C@H]1CN([C@@H](C)CO)C(=O)c2cc(-c3ccncc3)cnc2O[C@H]1CN(C)C(=O)NC1CCCC1	0	0	-	-	0	-	-
CO[C@H]1CN(C)C(=O)c2cc(NC(=O)C3CC3)ccc2OC[C@H](C)N(C(=O)c2ccccn2)C[C@@H]1C	-	-	-	-	0	0	-
C/C(=N/NC(=O)c1ccc2c(c1)OCO2)c1ccc(NC(=O)C(F)(F)F)cc1	0	0	0	28	0	0	0
COc1ccc(OC)c(/C=C/C(=O)OCC(=O)N2CCCC2)c1	0	-	0	0	0	0	-
CC(C)NC(=O)N[C@H]1CC[C@@H](CCNS(=O)(=O)c2ccc(F)cc2)O[C@H]1CO	0	0	-	-	0	-	-
CC(=O)Oc1cccc(N2C(=O)c3ccc(C(=O)Nc4c[nH]c(=O)[nH]c4=O)cc3C2=O)c1	-	-	0	20.3	-	-	0
O=C(Nc1nc(-c2nc3ccccc3s2)cs1)c1ccc(S(=O)(=O)N2CCOCC2)cc1	0	-	62	33	0	-	0
COc1ccc(CCn2c(SCC(=O)Nc3cc(C)on3)nc3ccsc3c2=O)cc1OC	0	0	0	23	0	0	0
COc1cc(C(=O)NCCc2ccc(S(N)(=O)=O)cc2)ccc1OCc1c(C)noc1C	0	-	0	26	0	0	0
O=C(/C=C/c1ccc(Cl)cc1Cl)c1nc2ccccc2[nH]1	0	0	0	39.8	-	0	0
SMILES	Cneo AK release	HIV Env fusion	Rtt109 Vps75	dFosB act-1	INS-1E GSIS act	miR122 inh	dFosB act-2
C=CCn1c(SCC(=O)Nc2sccc2C#N)nc2sc(C)c(C)c2c1=O	0	0	0	23	-	0	0
Cc1cccc2c1-c1sc(C(=O)Nc3cccnc3)cc1CO2	0	0	0	31.9	0	0	0
Cc1noc(C)c1NC(=O)Nc1ccc2c(c1)CC(=O)N([C@H](C)CO)C[C@H](C)[C@H](CN(C)C(=O)Nc1c(C)noc1C)O2	0	0	-	-	0	0	-
Cc1ccc(Cn2nc(C)c(NC(=O)CSc3n[nH]c(C)c3[N+](=O)[O-])c2C)cc1	-	0	0	30.5	0	-	0
COc1ccccc1NC(=O)N1CCCCN2[C@H](CO)[C@@H](c3ccc(C#CC4CCCC4)cc3)[C@@H]2C1	0	-	-	-	0	0	-
COCC#Cc1cnc2c(c1)C(=O)N([C@@H](C)CO)C[C@@H](C)[C@@H](CN(C)C(=O)c1ccc(F)cc1)O2	0	0	-	-	0	0	-
O=C(Nc1nc(-c2ccccc2Cl)cs1)c1cccnc1	0	0	0	29.4	0	0	0
C[C@H](CO)N1C[C@H](C)[C@H](CN(C)Cc2ccc(C(F)(F)F)cc2)OCCCC[C@H](C)Oc2ccc(NS(C)(=O)=O)cc2C1=O	0	0	-	-	0	0	-
CC(C)NC(=O)N[C@H]1CC[C@@H](CCNS(=O)(=O)Cc2ccccc2)O[C@@H]1CO	0	0	-	-	0	-	-
Cc1ccc(S(=O)(=O)N(CC(=O)NCCC2=CCCCC2)Cc2ccccc2F)cc1	0	-	0	0	-	0	-
Cc1ccc(NC(=O)C=NOCC(=O)Nc2cc(C)cc(C)c2)cc1	0	-	0	25.2	0	-	0
COc1cccc(CN2[C@@H](CO)[C@H](c3ccccc3)C23CN(Cc2ccccc2OC)C3)c1	-	-	-	-	0	-	-
CC(C)c1ccc(NC(=O)Cn2nnc(C(=O)NCc3ccc4c(c3)OCO4)c2N)cc1	0	0	0	31	0	0	0
Cc1nc2cc(N3CCCCC3)c(NC(=O)c3ccncc3)cc2c(=O)n1Cc1ccccc1	0	0	0	24	-	0	0
Cc1ccc(OCCC(=O)N(CCC(C)C)c2c(N)n(Cc3ccccc3)c(=O)[nH]c2=O)cc1	-	-	0	24	-	-	0
Cc1cc(C)c(NC(=O)Cn2nnc(C(=O)NCc3ccc4c(c3)OCO4)c2N)c(C)c1	0	-	0	75	-	0	0
COc1ccc(/C=N/n2c(=O)[nH]c3c([nH]c4ccc(Cl)cc43)c2=O)cc1CN1CCCCC1	0	0	0	0	0	0	-
COc1cccc(C2CC(c3ccccc3)=NN2S(=O)(=O)c2ccc(C)cc2)c1OC (configuration not stated)	-	0	0	38.9	0	-	0
CCNC(=O)C[C@@H]1CC[C@H]2[C@H](COc3ccc(NC(=O)c4cscn4)cc3C(=O)N2C)O1	0	0	-	-	0	0	-
O=C1COc2ccc(C(=O)COc3ccc([N+](=O)[O-])cc3)cc2N1	-	0	0	17.9	0	-	0

High-throughput results (PubChem)
